Experimental data taken from ChEMBL document CHEMBL1130251, “Enzymatic properties of the unnatural beta-L-enantiomers of 2',3'-dideoxyadenosine and 2',3'-didehydro-2',3'-dideoxyadenosine” (J Med Chem, 1997).

What was measured:
[1] = system: Nc1ncnc2c1ncn2[C@H]1CC[C@@H](CO)O1; experiment: Inhibitory activity against Cytidine Kinase
In short: (§1)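 Recombinant human deoxycytidine kinase (expressed in E. coli, purified) at 37 °C. Monophosphate formation measured by C-18 HPLC. Km and Vm from Lineweaver–Burk plots.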

[2] = system: Nc1ncnc2c1ncn2[C@H]1C=C[C@@H](CO)O1; experiment: Inhibitory activity against human deoxycytidine kinase; in short: as §1
[3] = Inhibitory activity against purine nucleoside phosphorylases from human blood and calf spleen; NS, NI/Ino=nonsubstrate, noninhibitor/inhibitor; format: tissue-based
In short: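 Purine nucleoside phosphorylase from calf spleen (0.18 unit·mL⁻¹) or human blood (9 units·mL⁻¹) at 37 °C in 50 mM phosphate pH 7.5. Substrate tests used 50 μM nucleoside. Inhibition used 40 μM inosine with 100 μM test compound. Reaction media were analysed by C-18 HPLC.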

[4] = target: T1, Adenosine deaminase (Bos taurus) (UniProt P56658); experiment: Inhibitory activity against bovine adenosine deaminase; very weak substrate or inhibitor
T1 sequence (whole entry): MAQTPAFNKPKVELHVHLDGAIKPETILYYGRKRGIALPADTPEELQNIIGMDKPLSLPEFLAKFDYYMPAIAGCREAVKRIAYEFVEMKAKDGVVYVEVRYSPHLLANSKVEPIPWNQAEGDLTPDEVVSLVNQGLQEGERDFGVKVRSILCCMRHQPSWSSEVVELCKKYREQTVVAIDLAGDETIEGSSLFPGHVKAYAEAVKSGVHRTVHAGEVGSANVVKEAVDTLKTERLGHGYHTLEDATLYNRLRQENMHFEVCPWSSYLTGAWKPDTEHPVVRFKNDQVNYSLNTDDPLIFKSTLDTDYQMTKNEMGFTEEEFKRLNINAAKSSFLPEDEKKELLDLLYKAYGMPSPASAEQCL
In short: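 Adenosine deaminase (calf intestinal mucosa, type VIII) at 37 °C in 50 mM phosphate pH 7.5. Substrate tests used 20–80 μM nucleoside and 0.01–1 unit enzyme, with HPLC product analysis. Inhibition was read by UV spectrometry with adenosine 20–100 μM. Ki was taken from Lineweaver–Burk plots assuming competitive inhibition.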

Chain of Deoxycytidine kinase (Homo sapiens), P27707 (P27707 whole entry): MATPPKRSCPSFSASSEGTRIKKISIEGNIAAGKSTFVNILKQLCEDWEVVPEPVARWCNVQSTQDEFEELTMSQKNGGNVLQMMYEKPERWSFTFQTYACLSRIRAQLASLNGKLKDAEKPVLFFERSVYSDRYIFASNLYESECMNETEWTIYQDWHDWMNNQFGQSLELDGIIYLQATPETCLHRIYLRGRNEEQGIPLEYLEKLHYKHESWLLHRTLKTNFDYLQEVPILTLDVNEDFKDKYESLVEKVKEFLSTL

Km [3]	inhibition [4]	Molecule	Km [1] [µM]	Km [2] [µM]
		Deoxycytidine kinase (Homo sapiens), P27707	220	620
NS, NI/Ino		Nc1ncnc2c1ncn2[C@H]1CC[C@@H](CO)O1		
NS, NI/Ino	very weak substrate or inhibitor	Nc1ncnc2c1ncn2[C@H]1C=C[C@@H](CO)O1		
